Reference: ChEMBL document CHEMBL4145650, “Napabucasin and Related Heterocycle-Fused Naphthoquinones as STAT3 Inhibitors with Antiproliferative Activity against Cancer Cells” (J Nat Prod, 2018)
The source made the active and inactive calls. No cut-off for these calls is given here.

Tests used:
[1] = test system: MDA-MB-231; test: Antiproliferative activity against human MDA-MB-231 cells measured after 48 hrs by MTT assay; format: functional, cell-based; details: MDA-MB-231, 48 h
Summary of the method: (§1)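 Cells kept in 10% FBS medium with penicillin/streptomycin/L-glutamine at 37 °C, 5% CO2 (MDA-MB-231 in DMEM, K562 in RPMI 1640). Viability read by MTT reduction to formazan after 48 h of exposure. IC50 obtained by nonlinear regression against vehicle control, given as mean ±SD of three independent experiments (n = 2 where footnoted).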

[2] = test system: K562; test: Antiproliferative activity against human K562 cells measured after 48 hrs by MTT assay; format: functional, cell-based; details: K562, 48 h; summary of the method: as §1
[3] = test system: MDA-MB-231; test: Induction of apoptosis in human MDA-MB-231 cells assessed as viable cells at 10 umol/L measured after 2 hrs by annexin-V-FITC/7-AAD staining based flow cytometric analysis (reference value: 97 to 98%); format: functional; details: MDA-MB-231, 2 h, read-out: Activity
[4] = test system: MDA-MB-231; test: Induction of apoptosis in human MDA-MB-231 cells assessed as viable cells at 10 umol/L measured after 4 hrs by annexin-V-FITC/7-AAD staining based flow cytometric analysis (reference value: 97 to 98%); format: functional; details: MDA-MB-231, 4 h, read-out: Activity
[5] = test system: MDA-MB-231; test: Induction of apoptosis in human MDA-MB-231 cells assessed as viable cells at 10 umol/L measured after 6 hrs by annexin-V-FITC/7-AAD staining based flow cytometric analysis (reference value: 97 to 98%); format: functional; details: MDA-MB-231, 6 h, read-out: Activity
[6] = test system: MDA-MB-231; test: Induction of apoptosis in human MDA-MB-231 cells assessed as viable cells at 10 umol/L measured after 8 hrs by annexin-V-FITC/7-AAD staining based flow cytometric analysis (reference value: 97 to 98%); format: functional; details: MDA-MB-231, 8 h, read-out: Activity
[7] = test system: MDA-MB-231; test: Induction of apoptosis in human MDA-MB-231 cells assessed as viable cells at 10 umol/L measured after 24 hrs by annexin-V-FITC/7-AAD staining based flow cytometric analysis (reference value: 97 to 98%); format: functional; details: MDA-MB-231, 24 h, read-out: Activity
[8] = test system: MDA-MB-231; test: Induction of apoptosis in human MDA-MB-231 cells assessed as early apoptotic cells at 10 umol/L measured after 6 hrs by annexin-V-FITC/7-AAD staining based flow cytometric analysis relative to control; format: functional
[9] = test system: MDA-MB-231; test: Induction of apoptosis in human MDA-MB-231 cells assessed as early apoptotic cells at 10 umol/L measured after 8 hrs by annexin-V-FITC/7-AAD staining based flow cytometric analysis relative to control; format: functional
[10] = test system: MDA-MB-231; test: Induction of apoptosis in human MDA-MB-231 cells assessed as early apoptotic cells at 10 umol/L measured after 24 hrs by annexin-V-FITC/7-AAD staining based flow cytometric analysis relative to control; format: functional
[11] = test system: MDA-MB-231; test: Induction of apoptosis in human MDA-MB-231 cells assessed as late apoptotic cells at 10 umol/L measured after 6 hrs by annexin-V-FITC/7-AAD staining based flow cytometric analysis relative to control; format: functional
[12] = test system: MDA-MB-231; test: Induction of apoptosis in human MDA-MB-231 cells assessed as late apoptotic cells at 10 umol/L measured after 8 hrs by annexin-V-FITC/7-AAD staining based flow cytometric analysis relative to control; format: functional
[13] = test system: MDA-MB-231; test: Induction of apoptosis in human MDA-MB-231 cells assessed as late apoptotic cells at 10 umol/L measured after 24 hrs by annexin-V-FITC/7-AAD staining based flow cytometric analysis relative to control; format: functional
[14] = test system: MDA-MB-231; test: Cell cycle arrest in human MDA-MB-231 cells assessed as accumulation at sub-G0 phase at 1 uM measured after 24 hrs by propidium iodide staining based flow cytometry (reference value: 3%); format: functional
[15] = test system: MDA-MB-231; test: Cell cycle arrest in human MDA-MB-231 cells assessed as accumulation at G1 phase at 1 uM measured after 24 hrs by propidium iodide staining based flow cytometry (reference value: 62%); format: functional
[16] = test system: MDA-MB-231; test: Cell cycle arrest in human MDA-MB-231 cells assessed as accumulation at S phase at 1 uM measured after 24 hrs by propidium iodide staining based flow cytometry (reference value: 12%); format: functional
[17] = test system: MDA-MB-231; test: Cell cycle arrest in human MDA-MB-231 cells assessed as accumulation at G2 phase at 1 uM measured after 24 hrs by propidium iodide staining based flow cytometry (reference value: 23%); format: functional
[18] = test system: MDA-MB-231; test: Cell cycle arrest in human MDA-MB-231 cells assessed as accumulation at sub-G0 phase at 3 uM measured after 24 hrs by propidium iodide staining based flow cytometry (reference value: 3%); format: functional
[19] = test system: MDA-MB-231; test: Cell cycle arrest in human MDA-MB-231 cells assessed as accumulation at G1 phase at 3 uM measured after 24 hrs by propidium iodide staining based flow cytometry (reference value: 62%); format: functional
[20] = test system: MDA-MB-231; test: Cell cycle arrest in human MDA-MB-231 cells assessed as accumulation at S phase at 3 uM measured after 24 hrs by propidium iodide staining based flow cytometry (reference value: 12%); format: functional
[21] = test system: MDA-MB-231; test: Cell cycle arrest in human MDA-MB-231 cells assessed as accumulation at G2 phase at 3 uM measured after 24 hrs by propidium iodide staining based flow cytometry (reference value: 23%); format: functional
[22] = test system: MDA-MB-231; test: Cell cycle arrest in human MDA-MB-231 cells assessed as accumulation at sub-G0 phase at 10 uM measured after 24 hrs by propidium iodide staining based flow cytometry (reference value: 3%); format: functional
[23] = test system: MDA-MB-231; test: Cell cycle arrest in human MDA-MB-231 cells assessed as accumulation at G1 phase at 10 uM measured after 24 hrs by propidium iodide staining based flow cytometry (reference value: 62%); format: functional
[24] = test system: MDA-MB-231; test: Cell cycle arrest in human MDA-MB-231 cells assessed as accumulation at S phase at 10 uM measured after 24 hrs by propidium iodide staining based flow cytometry (reference value: 12%); format: functional
[25] = test system: MDA-MB-231; test: Cell cycle arrest in human MDA-MB-231 cells assessed as accumulation at G2 phase at 10 uM measured after 24 hrs by propidium iodide staining based flow cytometry (reference value: 23%); format: functional
[26] = test system: MDA-MB-231; test: Cell cycle arrest in human MDA-MB-231 cells assessed as accumulation at sub-G0 phase at 30 uM measured after 24 hrs by propidium iodide staining based flow cytometry (reference value: 3%); format: functional
[27] = test system: MDA-MB-231; test: Cell cycle arrest in human MDA-MB-231 cells assessed as accumulation at G1 phase at 30 uM measured after 24 hrs by propidium iodide staining based flow cytometry (reference value: 62%); format: functional
[28] = test system: MDA-MB-231; test: Cell cycle arrest in human MDA-MB-231 cells assessed as accumulation at S phase at 30 uM measured after 24 hrs by propidium iodide staining based flow cytometry (reference value: 12%); format: functional
[29] = test system: MDA-MB-231; test: Cell cycle arrest in human MDA-MB-231 cells assessed as accumulation at G2 phase at 30 uM measured after 24 hrs by propidium iodide staining based flow cytometry (reference value: 23%); format: functional
[30] = test system: MDA-MB-231; test: Induction of superoxide generation in human MDA-MB-231 cells at 5 umol/L measured after 24 hrs by DHE staining based flow cytometry; format: functional, cell-based
Summary of the method: (§2)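 Cells were treated with compound at 5 μmol/L or DMSO for 24 h, with or without dicoumarol preincubation (5 μmol/L, 30 min), then stained with DHE for 30 min. 2-OH-DHE fluorescence was read by flow cytometry and expressed relative to vehicle control. At least three independent measurements.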

[31] = test system: MDA-MB-231; test: Induction of superoxide generation in human MDA-MB-231 cells at 5 umol/L measured after 24 hrs in presence of NQO1 inhibitor dicoumarol by DHE staining based flow cytometry; format: functional, cell-based; summary of the method: as §2
[32] = test system: K562; test: Induction of superoxide generation in human K562 cells at 5 umol/L measured after 24 hrs by DHE staining based flow cytometry; format: functional, cell-based; summary of the method: as §2
[33] = test system: K562; test: Induction of superoxide generation in human K562 cells at 5 umol/L measured after 24 hrs in presence of NQO1 inhibitor dicoumarol by DHE staining based flow cytometry; format: functional, cell-based; summary of the method: as §2
[34] = target: T1, Signal transducer and activator of transcription 3 (Homo sapiens, UniProt P40763); test: Inhibition of STAT3 phosphorylation at Y705 in human MDA-MB-231 cells after 4 hrs by HTRF assay; format: cell-based
T1 sequence (P40763 whole entry): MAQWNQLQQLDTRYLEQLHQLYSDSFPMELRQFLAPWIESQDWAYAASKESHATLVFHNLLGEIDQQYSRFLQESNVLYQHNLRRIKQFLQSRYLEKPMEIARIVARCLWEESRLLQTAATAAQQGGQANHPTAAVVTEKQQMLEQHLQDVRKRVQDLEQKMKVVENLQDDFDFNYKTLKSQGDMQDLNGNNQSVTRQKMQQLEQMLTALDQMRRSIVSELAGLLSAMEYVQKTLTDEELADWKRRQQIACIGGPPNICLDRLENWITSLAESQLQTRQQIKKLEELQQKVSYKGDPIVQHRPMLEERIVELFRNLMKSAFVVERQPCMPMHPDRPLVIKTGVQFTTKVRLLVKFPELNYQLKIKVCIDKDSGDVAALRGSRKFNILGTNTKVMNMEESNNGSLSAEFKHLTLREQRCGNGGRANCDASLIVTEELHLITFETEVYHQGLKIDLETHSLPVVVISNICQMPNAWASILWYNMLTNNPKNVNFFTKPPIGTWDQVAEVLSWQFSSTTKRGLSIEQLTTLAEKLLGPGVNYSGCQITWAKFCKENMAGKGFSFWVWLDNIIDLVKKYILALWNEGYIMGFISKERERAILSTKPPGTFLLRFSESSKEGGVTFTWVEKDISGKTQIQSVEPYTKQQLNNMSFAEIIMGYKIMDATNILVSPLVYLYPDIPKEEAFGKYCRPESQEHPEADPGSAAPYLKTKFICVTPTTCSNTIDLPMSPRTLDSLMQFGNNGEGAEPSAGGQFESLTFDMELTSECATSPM
Summary of the method: (§3)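 MDA-MB-231 cells (10^5/well) were left to adhere overnight, serum-starved for 4 h in DMEM, then treated with 0.1–30 μmol/L compound (0.5% final DMSO) for 4 h at 37 °C. Lysates were incubated 24 h at room temperature with Eu-cryptate/d2 antibody pairs for phospho-STAT3 (Y705) or total STAT3. The 665/620 nm HTRF ratio was taken and phospho/total normalized. EC50 was obtained by nonlinear regression.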

[35] = test system: MDA-MB-231; test: Effect on total STAT3 level in human MDA-MB-231 cells at 0.1 to 30 umol/L after 4 hrs by HTRF assay; format: cell-based; details: mda-mb-231, 4 h; summary of the method: as §3
[36] = target: T1, Signal transducer and activator of transcription 3; test: Inhibition of STAT3 phosphorylation at Y705 in human MDA-MB-231 cells assessed as reduction in ratio of phosphorylated STAT3 to total STAT3 level after 4 hrs by HTRF assay; format: cell-based; summary of the method: as §3
[37] = target: T1, Signal transducer and activator of transcription 3; test: Binding affinity to STAT3 in human MDA-MB-231 cells at 100 uM measured after 1 hr by DARTS-Western blot analysis; format: cell-based
Summary of the method: (§4)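 A nondenaturing lysate of MDA-MB-231 cells (M-PER with protease and phosphatase inhibitors) was incubated with compound at 100 μmol/L or DMSO for 1 h at room temperature in the dark. TNC buffer pH 8.0 was added, then thermolysin (1:3000 of protein) for 30 min at room temperature; undigested controls were kept. Run on SDS-PAGE with 10 μg protein per lane, then Western blot with anti-STAT3.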

[38] = target: T1, Signal transducer and activator of transcription 3; test: Binding affinity to STAT3 in human MDA-MB-231 cells at 100 uM treated for 1 hr followed by thermolysin addition measured after 30 mins by DARTS-Western blot analysis; format: cell-based; summary of the method: as §4

| Structure (SMILES) | IC50 [1] [nM] | IC50 [2] [nM] | viability at 10 µM [3] [%] | viability at 10 µM [4] [%] | viability at 10 µM [5] [%] | viability at 10 µM [6] [%] | viability at 10 µM [7] [%] | Activity [10] [%] | Activity [13] [%] | Activity [14] [%] | Activity [15] [%] | Activity [16] [%] | Activity [17] [%] | Activity [18] [%] | Activity [19] [%] | Activity [20] [%] | Activity [21] [%] | Activity [22] [%] | Activity [23] [%] | Activity [24] [%] | further results |
| --- | --- | --- | --- | --- | --- | --- | --- | --- | --- | --- | --- | --- | --- | --- | --- | --- | --- | --- | --- | --- | --- |
| CC(C)=CCC1=C(O)C(=O)c2ccccc2C1=O [LAPACHOL] | > 10000 | > 10000 | – | – | – | – | – | – | – | – | – | – | – | – | – | – | – | – | – | – | – |
| CC1(C)CCC2=C(O1)c1ccccc1C(=O)C2=O [LAPACHONE] | 4300 | 1600 | 97 | 93 | 90 | 86 | 38 | 15 | 48 | 4 | 62 | 14 | 20 | 3 | 63 | 14 | 21 | 3 | 53 | 18 | Activity [8]: 4%; Activity [9]: 7%; Activity [11]: 7%; Activity [12]: 8%; Activity [25]: 27%; Activity [26]: 3%; Activity [27]: 57%; Activity [28]: 16%; Activity [29]: 24%; Activity [30]: inactive; Activity [31]: inactive; Activity [32]: inactive; Activity [33]: inactive |
| CC(=O)c1cc2c(o1)C(=O)c1ccccc1C2=O [NAPABUCASIN] | 2100 | 1000 | 97 | 97 | 96 | 94 | 62 | 20 | 19 | 5 | 60 | 13 | 22 | 5 | 56 | 15 | 25 | 4 | 56 | 14 | Activity [25]: 26%; Activity [26]: 3%; Activity [27]: 56%; Activity [28]: 15%; Activity [29]: 26%; Activity [30]: Active; Activity [31]: Active; Activity [33]: inactive; EC50 [34]: 2000 nM; Activity [35]: Non-Toxic; EC50 [36]: 1900 nM; Activity [37]: inactive; Activity [38]: Active |
